Experimental data taken from ChEMBL document CHEMBL3085642, “Synthesis and evaluation of novel 4-nitropyrrole-based 1,3,4-oxadiazole derivatives as antimicrobial and anti-tubercular agents” (Eur J Med Chem, 2013).
In brackets after ≈: the same amount, converted by molar mass.

How the values were obtained:
Staphylococcus aureus [1] = experiment: Antibacterial activity against methicillin-susceptible Staphylococcus aureus ATCC 35556 by broth dilution method; assay type: functional
Staphylococcus aureus [2] = experiment: Antibacterial activity against Staphylococcus aureus ATCC 25923 by two fold broth dilution method; assay type: functional
Staphylococcus aureus [3] = experiment: Antibacterial activity against methicillin-resistant Staphylococcus aureus ATCC 43866 by broth dilution method; assay type: functional
Escherichia coli = experiment: Antibacterial activity against Escherichia coli ATCC 25922 by two fold broth dilution method; assay type: functional
Candida albicans [4] = experiment: Antifungal activity against Candida albicans after 48 hrs by two fold agar dilution method; assay type: functional
Procedure, shortened: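 Two-fold serial dilutions in DMSO were tested against C. albicans by agar dilution. Cultures were incubated for 48 h at 35 °C and growth was monitored. MIC was taken as the lowest concentration (highest dilution) that arrested fungal growth.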

Klebsiella pneumoniae = experiment: Antibacterial activity against Klebsiella pneumoniae by two fold broth dilution method; assay type: functional
[5] = test system: Mycobacterium tuberculosis; experiment: Antitubercular activity against Mycobacterium tuberculosis H37Rv after 7 days by resazurin microtitre assay; assay type: functional; settings: 168 h
Vero = experiment: Cytotoxicity against african green monkey Vero cells after 72 hrs by MTT assay; assay type: cell-based; settings: Chlorocebus sabaeus
Procedure, shortened: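 Vero cells were exposed to compounds for 72 h. Viability was measured by cellular conversion of MTT into formazan (non-radioactive proliferation assay), and the cytotoxic concentration was reported as IC50.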

Bacillus spizizenii = experiment: Antibacterial activity against Bacillus subtilis ATCC 6633 by two fold broth dilution method; assay type: functional
Candida albicans [6] = experiment: Ratio of ampotericin-B MIC to compound MIC against Candida albicans; assay type: functional
Staphylococcus aureus [7] = experiment: Ratio of ciprofloxacin MIC to compound MIC against methicillin-susceptible Staphylococcus aureus ATCC 35556; assay type: functional
Staphylococcus aureus [8] = experiment: Ratio of ciprofloxacin MIC to compound MIC against Staphylococcus aureus ATCC 25923; assay type: functional

| SMILES | MIC (Staphylococcus aureus [1]) | MIC (Staphylococcus aureus [2]) | MIC (Staphylococcus aureus [3]) | MIC (Escherichia coli) | MIC (Candida albicans [4]) | MIC (Klebsiella pneumoniae) | MIC [5] | IC50 (Vero) | MIC (Bacillus spizizenii) | Ratio (Candida albicans [6]) | Ratio (Staphylococcus aureus [7]) | Ratio (Staphylococcus aureus [8]) |
| --- | --- | --- | --- | --- | --- | --- | --- | --- | --- | --- | --- | --- |
| COc1cc(/C=C/c2nnc(-c3cc([N+](=O)[O-])c[nH]3)o2)ccc1O | 1.56 µg/mL (≈ 4.75 µM) | 3.12 µg/mL (≈ 9.52 µM) | 3.12 µg/mL (≈ 9.52 µM) | 3.12 µg/mL (≈ 9.52 µM) | 25 µg/mL (≈ 76.2 µM) | 100 µg/mL (≈ 305 µM) | 23.7 µg/mL (≈ 72.2 µM) | 220 µM | 3.12 µg/mL (≈ 9.52 µM) | – | – | – |
| O=[N+]([O-])c1c[nH]c(-c2nnc(-c3ccns3)o2)c1 | 1.56 µg/mL (≈ 5.93 µM) | 1.56 µg/mL (≈ 5.93 µM) | 3.12 µg/mL (≈ 11.9 µM) | 6.25 µg/mL (≈ 23.7 µM) | 3.12 µg/mL (≈ 11.9 µM) | 25 µg/mL (≈ 95 µM) | 62.7 µg/mL (≈ 238 µM) | 532 µM | 3.12 µg/mL (≈ 11.9 µM) | – | – | – |
| N#Cc1ccc(-c2nnc(-c3cc([N+](=O)[O-])c[nH]3)o2)cc1 | 1.56 µg/mL (≈ 5.55 µM) | 1.56 µg/mL (≈ 5.55 µM) | 3.12 µg/mL (≈ 11.1 µM) | 3.12 µg/mL (≈ 11.1 µM) | 3.12 µg/mL (≈ 11.1 µM) | 25 µg/mL (≈ 88.9 µM) | 26.8 µg/mL (≈ 95.3 µM) | 199 µM | 3.12 µg/mL (≈ 11.1 µM) | – | – | – |
| O=[N+]([O-])c1c[nH]c(-c2nnc(-c3ccccc3)o2)c1 | 1.56 µg/mL (≈ 6.09 µM) | 3.12 µg/mL (≈ 12.2 µM) | 3.12 µg/mL (≈ 12.2 µM) | 6.25 µg/mL (≈ 24.4 µM) | 12.5 µg/mL (≈ 48.8 µM) | 25 µg/mL (≈ 97.6 µM) | 56.3 µg/mL (≈ 220 µM) | 423 µM | 3.12 µg/mL (≈ 12.2 µM) | – | – | – |
| O=[N+]([O-])c1c[nH]c(-c2nnc(Cc3ccc(F)c4ccccc34)o2)c1 | 1.56 µg/mL (≈ 4.61 µM) | 1.56 µg/mL (≈ 4.61 µM) | 3.12 µg/mL (≈ 9.24 µM) | 3.12 µg/mL (≈ 9.24 µM) | 3.12 µg/mL (≈ 9.24 µM) | 25 µg/mL (≈ 73.9 µM) | 64.8 µg/mL (≈ 192 µM) | 229 µM | 3.12 µg/mL (≈ 9.24 µM) | – | – | – |
| Cn1cc([N+](=O)[O-])cc1-c1nnc(-c2ccns2)o1 | 0.39 µg/mL (≈ 1.41 µM) | 0.78 µg/mL (≈ 2.81 µM) | 1.56 µg/mL (≈ 5.63 µM) | 6.25 µg/mL (≈ 22.5 µM) | 1.56 µg/mL (≈ 5.63 µM) | 12.5 µg/mL (≈ 45.1 µM) | – | 320 µM | 1.56 µg/mL (≈ 5.63 µM) | 2 | 2 | 2 |
| COc1ccc(-c2nnc(-c3cc([N+](=O)[O-])c[nH]3)o2)cc1 | 1.56 µg/mL (≈ 5.45 µM) | 1.56 µg/mL (≈ 5.45 µM) | 3.12 µg/mL (≈ 10.9 µM) | 6.25 µg/mL (≈ 21.8 µM) | 3.12 µg/mL (≈ 10.9 µM) | 25 µg/mL (≈ 87.3 µM) | 34 µg/mL (≈ 119 µM) | 409 µM | 3.12 µg/mL (≈ 10.9 µM) | – | – | – |
| O=[N+]([O-])c1c[nH]c(-c2nnc(-c3ccco3)o2)c1 | 1.56 µg/mL (≈ 6.34 µM) | 0.78 µg/mL (≈ 3.17 µM) | 3.12 µg/mL (≈ 12.7 µM) | 3.12 µg/mL (≈ 12.7 µM) | 3.12 µg/mL (≈ 12.7 µM) | 25 µg/mL (≈ 102 µM) | 42.8 µg/mL (≈ 174 µM) | 370 µM | 1.56 µg/mL (≈ 6.34 µM) | – | – | 2 |
| Cn1cc([N+](=O)[O-])cc1-c1nnc(-c2cc3cc(Cl)ccc3[nH]2)o1 | 0.39 µg/mL (≈ 1.13 µM) | 0.39 µg/mL (≈ 1.13 µM) | 1.56 µg/mL (≈ 4.54 µM) | 1.56 µg/mL (≈ 4.54 µM) | 1.56 µg/mL (≈ 4.54 µM) | 12.5 µg/mL (≈ 36.4 µM) | 24 µg/mL (≈ 69.8 µM) | 743 µM | 1.56 µg/mL (≈ 4.54 µM) | – | – | 3 |
| Cn1cc([N+](=O)[O-])cc1-c1nnc(Cc2ccc(F)c3ccccc23)o1 | 0.39 µg/mL (≈ 1.11 µM) | 0.78 µg/mL (≈ 2.21 µM) | 1.56 µg/mL (≈ 4.43 µM) | 6.25 µg/mL (≈ 17.7 µM) | 1.56 µg/mL (≈ 4.43 µM) | 12.5 µg/mL (≈ 35.5 µM) | – | 119 µM | 1.56 µg/mL (≈ 4.43 µM) | 2 | 2 | 2 |
| COc1cccc(-c2nnc(-c3cc([N+](=O)[O-])c[nH]3)o2)c1 | 1.56 µg/mL (≈ 5.45 µM) | 1.56 µg/mL (≈ 5.45 µM) | 3.12 µg/mL (≈ 10.9 µM) | 3.12 µg/mL (≈ 10.9 µM) | 3.12 µg/mL (≈ 10.9 µM) | 25 µg/mL (≈ 87.3 µM) | 13.5 µg/mL (≈ 47.2 µM) | 429 µM | 3.12 µg/mL (≈ 10.9 µM) | – | – | – |
| Cn1cc([N+](=O)[O-])cc1-c1nnc(-c2cccc([N+](=O)[O-])c2O)o1 | 0.39 µg/mL (≈ 1.18 µM) | 0.78 µg/mL (≈ 2.35 µM) | 1.56 µg/mL (≈ 4.71 µM) | 3.12 µg/mL (≈ 9.43 µM) | 1.56 µg/mL (≈ 4.71 µM) | 12.5 µg/mL (≈ 37.7 µM) | – | 269 µM | 1.56 µg/mL (≈ 4.71 µM) | 2 | 2 | 2 |
| O=[N+]([O-])c1c[nH]c(-c2nnc(Cc3ccccc3F)o2)c1 | 1.56 µg/mL (≈ 5.41 µM) | 1.56 µg/mL (≈ 5.41 µM) | 3.12 µg/mL (≈ 10.8 µM) | 1.56 µg/mL (≈ 5.41 µM) | 3.12 µg/mL (≈ 10.8 µM) | 25 µg/mL (≈ 86.7 µM) | 0.46 µg/mL (≈ 1.6 µM) | 620 µM | 1.56 µg/mL (≈ 5.41 µM) | – | – | – |
| COc1ccc(-c2nnc(-c3cc([N+](=O)[O-])cn3C)o2)cc1 | 0.39 µg/mL (≈ 1.3 µM) | 0.78 µg/mL (≈ 2.6 µM) | 1.56 µg/mL (≈ 5.2 µM) | 6.25 µg/mL (≈ 20.8 µM) | 1.56 µg/mL (≈ 5.2 µM) | 12.5 µg/mL (≈ 41.6 µM) | – | 281 µM | 1.56 µg/mL (≈ 5.2 µM) | 2 | 2 | 2 |
| O=C(O)c1cn(C2CC2)c2cc(N3CCNCC3)c(F)cc2c1=O [CIPROFLOXACIN] | 1.56 µg/mL (≈ 4.71 µM) | 1.56 µg/mL (≈ 4.71 µM) | 3.12 µg/mL (≈ 9.43 µM) | – | – | 1.56 µg/mL (≈ 4.71 µM) | – | – | 1.56 µg/mL (≈ 4.71 µM) | – | – | – |
| O=[N+]([O-])c1c[nH]c(-c2nnc(-c3ccccc3Br)o2)c1 | 1.56 µg/mL (≈ 4.66 µM) | 1.56 µg/mL (≈ 4.66 µM) | 3.12 µg/mL (≈ 9.33 µM) | 1.56 µg/mL (≈ 4.66 µM) | 3.12 µg/mL (≈ 9.33 µM) | 25 µg/mL (≈ 74.6 µM) | 0.81 µg/mL (≈ 2.42 µM) | 190 µM | 1.56 µg/mL (≈ 4.66 µM) | – | – | – |
